Reference: ChEMBL document CHEMBL1157578, “Design, synthesis, and biological evaluation of novel water-soluble triptolide derivatives: Antineoplastic activity against imatinib-resistant CML cells bearing T315I mutant Bcr-Abl” (Bioorg Med Chem, 2010)
Calls of active or inactive are those of the source. The calls are words filed in the database; no cut-off is given here.

How the values were obtained:
MEF = test: Cytotoxicity against MEF after 72 hrs by MTS assay; format: cell-based; conditions: Mus musculus
In short: (§1)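 MEF and NHFB fibroblasts cultured in DMEM + 10% FCS. Exposed to increasing concentrations for 72 h. Viability by MTS reagent, optical density at 490 nm.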

[1] = Cytotoxicity against mouse 32D cells harboring wild type Bcr-Abl after 72 hrs by MTS assay; format: functional, cell-based
In short: (§2)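 32D myeloid cells stably expressing wild-type or T315I Bcr-Abl, maintained in RPMI 1640 + 10% FBS. Treated with increasing concentrations for 72 h. Viability by MTS, optical density at 490 nm.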

[2] = Cytotoxicity against imatinib-resistant human KBM5 cells harboring Bcr-Abl T315I mutant after 72 hrs by MTS assay; format: functional, cell-based; conditions: KBM5, 72 h
In short: (§3)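 KBM5 (wild-type p210 Bcr-Abl) or KBM5-T315I cells in IMDM + 10% heat-inactivated FCS. The T315I subline was kept in 1 µM imatinib, removed 2–3 days before assay. Cells incubated 72 h with increasing concentrations. Viability by MTS at 490 nm, as percent of control; IC50 from dose–response curves.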

[3] = Cytotoxicity against imatinib-resistant mouse 32D cells harboring Bcr-Abl T315I mutant after 72 hrs by MTS assay; format: functional, cell-based; in short: as §2
[4] = Cytotoxicity against human KBM5 cells harboring wild type Bcr-Abl after 72 hrs by MTS assay; format: functional, cell-based; conditions: KBM5, 72 h; in short: as §3
[5] = Cytotoxicity against NHFB after 72 hrs by MTS assay; set-up: species or system Homo sapiens; in short: as §1
KBM5 [6] = test: Cytotoxicity against imatinib-resistant human KBM5 cells harboring Bcr-Abl T315I mutant at 0.001 to 17 uM after 72 hrs by MTS assay; format: functional, cell-based; in short: as §3
KBM5 [7] = test: Cytotoxicity against human KBM5 cells harboring wild type Bcr-Abl at 0.001 to 17 uM after 72 hrs by MTS assay; format: functional, cell-based; in short: as §3
[8] = Aqueous solubility in water; format: physicochemical; conditions: buffer
KBM5 [9] = test: Inhibition of RNA polymerase 2 in human KBM5 cells harboring Bcr-Abl T315I mutant assessed as decrease in polymerase 2 phosphorylation after 18 hrs by Western blot analysis; format: cell-based
In short: (§4)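 Cells exposed for 18 h at the indicated concentrations. Whole-cell lysates made in RIPA buffer with phosphatase and protease inhibitors. Western blot for Bcr-Abl (c-Abl C-19), phospho-c-Abl Y245, phospho-RNA polymerase II, PARP, and actin as loading control.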

[10] = Downregulation of Bcr-Abl protein level in mouse 32D cells harboring wild type Bcr-Abl after 18 hrs by Western blot analysis; format: functional, cell-based; in short: as §4
[11] = Downregulation of Bcr-Abl protein level in human KBM5 cells harboring Bcr-Abl T315I mutant after 18 hrs by Western blot analysis; format: functional, cell-based; in short: as §4
HCT-116 = test: Inhibition of RNA polymerase 2 in human HCT116 cells assessed as decrease in polymerase 2 phosphorylation at 50 to 100 nM after 18 hrs by Western blot analysis; format: cell-based
[12] = Downregulation of Bcr-Abl protein level in human KBM5 cells harboring wild type Bcr-Abl after 18 hrs by Western blot analysis; format: functional, cell-based; in short: as §4
KBM5 [13] = test: Inhibition of RNA polymerase 2 in human KBM5 cells harboring wild type Bcr-Abl assessed as decrease in polymerase 2 phosphorylation after 18 hrs by Western blot analysis; format: cell-based; in short: as §4
KBM5 [14] = test: Induction of apoptosis in human KBM5 cells harboring Bcr-Abl T315I mutant assessed as PARP cleavage at 50 to 100 uM after 18 hrs by Western blot analysis; format: functional, cell-based
DU-145 = test: Inhibition of RNA polymerase 2 in human DU145 cells assessed as decrease in polymerase 2 phosphorylation at 50 to 100 nM after 18 hrs by Western blot analysis; format: cell-based
[15] = Downregulation of Bcr-Abl protein level in mouse 32D cells harboring Bcr-Abl T315I mutant after 18 hrs by Western blot analysis; format: functional, cell-based; in short: as §4
[16] = Downregulation of Bcr-Abl mRNA level in human KBM5 cells harboring wild type Bcr-Abl at 50 to 100 nM after 18 hrs by semi-quantitative RT-PCR analysis; format: functional, cell-based
In short: (§5)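 KBM5 and KBM5-T315I cells exposed to 50 or 100 nM, or control medium, for 18 h. Bcr-Abl and GAPDH mRNA measured by semi-quantitative RT-PCR; products run on 1% agarose and stained with ethidium bromide.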

HeLa = test: Inhibition of RNA polymerase 2 in human HeLa cells assessed as decrease in polymerase 2 phosphorylation at 50 to 100 nM after 18 hrs by Western blot analysis; format: cell-based
KBM5 [17] = test: Induction of apoptosis in human KBM5 cells harboring wild type Bcr-Abl assessed as PARP cleavage at 50 to 100 uM after 18 hrs by Western blot analysis; format: functional, cell-based
[18] = Downregulation of Bcr-Abl mRNA level in human KBM5 cells harboring Bcr-Abl T315I mutant at 50 to 100 nM after 18 hrs by semi-quantitative RT-PCR analysis; format: functional, cell-based; in short: as §5

Structure (SMILES) | IC50 [2] [nM] | IC50 [4] [nM] | Activity (KBM5 [6]) | Activity (KBM5 [7]) | solubility [8] | also measured
CC(C)[C@]12O[C@H]1[C@@H]1O[C@@]13[C@H]1CCC4=C(COC4=O)[C@@H]1C[C@@H]1O[C@@]13[C@@H]2OC(=O)CN | 11.7 | 19.2 |  |  |  | IC50 (MEF): 11100 nM; IC50 [1]: 50 nM; IC50 [3]: 44 nM; IC50 [5]: 11400 nM
CC(C)[C@]12O[C@H]1[C@@H]1O[C@@]13[C@H]1CCC4=C(COC4=O)[C@@H]1C[C@@H]1O[C@@]13[C@@H]2OC(=O)CNc1ccc(Cl)cc1 | 734 | 5020 | inactive | inactive |  | 
CCCCCCCCCCCCNCC(=O)O[C@@H]1[C@@]2(C(C)C)O[C@H]2[C@@H]2O[C@@]23[C@H]2CCC4=C(COC4=O)[C@@H]2C[C@@H]2O[C@]213 | 1040 | 5420 | inactive | inactive |  | 
CCN(CC)CC(=O)O[C@@H]1[C@@]2(C(C)C)O[C@H]2[C@@H]2O[C@@]23[C@H]2CCC4=C(COC4=O)[C@@H]2C[C@@H]2O[C@]213 |  | 78 | Active | Active | Soluble | 
CC(C)[C@]12O[C@H]1[C@@H]1O[C@@]13[C@H]1CCC4=C(COC4=O)[C@@H]1C[C@@H]1O[C@@]13[C@@H]2OC(=O)CNc1nccc(-c2cccnc2)n1 | 214 | 297 | Active | Active | Soluble | 
CC(C)[C@]12O[C@H]1[C@@H]1O[C@]13[C@]1(O[C@H]1C[C@H]1C4=C(CC[C@@]13C)C(=O)OC4)[C@@H]2O [TRIPTOLIDE] | 8.3 | 10.3 | Active | Active | Insoluble | IC50 (MEF): 9200 nM; IC50 [1]: 32 nM; IC50 [3]: 34 nM; IC50 [5]: 8800 nM
CNCC(=O)O[C@@H]1[C@@]2(C(C)C)O[C@H]2[C@@H]2O[C@@]23[C@H]2CCC4=C(COC4=O)[C@@H]2C[C@@H]2O[C@]213 | 308 | 348 | Active | Active | Soluble | 
COC(=O)[C@H](C)NCC(=O)O[C@@H]1[C@@]2(C(C)C)O[C@H]2[C@@H]2O[C@@]23[C@H]2CCC4=C(COC4=O)[C@@H]2C[C@@H]2O[C@]213 | 14.2 | 18.6 | Active | Active | Soluble | 
CC(C)[C@]12O[C@H]1[C@@H]1O[C@@]13[C@H]1CCC4=C(COC4=O)[C@@H]1C[C@@H]1O[C@@]13[C@@H]2OC(=O)CN(CCO)CCO | 1550 | 2800 | inactive | inactive |  | 
CC(C)[C@]12O[C@H]1[C@@H]1O[C@@]13[C@H]1CCC4=C(COC4=O)[C@@H]1C[C@@H]1O[C@@]13[C@@H]2OC(=O)CNCCN | 950 | 774 | Active | Active | Soluble | 
CC(C)[C@]12O[C@H]1[C@@H]1O[C@@]13[C@H]1CCC4=C(COC4=O)[C@@H]1C[C@@H]1O[C@@]13[C@@H]2OC(=O)CCl |  |  | Active | Active |  | 
CC(C)[C@]12O[C@H]1[C@@H]1O[C@@]13[C@H]1CCC4=C(COC4=O)[C@@H]1C[C@@H]1O[C@@]13[C@@H]2OC(=O)CNCCO | 19.7 | 18.2 | Active | Active | Soluble | inhibition (KBM5 [9]): Dose-dependent effect; Activity [10]: Dose-dependent effect; Activity [11]: Dose-dependent effect; inhibition (HCT-116): Active; Activity [12]: Dose-dependent effect; inhibition (KBM5 [13]): Dose-dependent effect; IC50 (MEF): 10400 nM; Activity (KBM5 [14]): Active; inhibition (DU-145): Active; Activity [15]: Dose-dependent effect; Activity [16]: Active; inhibition (HeLa): Active; IC50 [1]: 61 nM; Activity (KBM5 [17]): Active; Activity [18]: Active; IC50 [3]: 74 nM; IC50 [5]: 10000 nM
CC(C)[C@]12O[C@H]1[C@@H]1O[C@@]13[C@H]1CCC4=C(COC4=O)[C@@H]1C[C@@H]1O[C@@]13[C@@H]2OC(=O)CN1CCNCC1 | 548 | 496 | Active | Active | Soluble | 
